Data from ChEMBL document CHEMBL1914416, “Discovery of pyridine-2-ones as novel class of multidrug resistance (MDR) modulators: first structure-activity relationships” (Bioorg Med Chem, 2011).

How the values were obtained:
[1] = biological target: T1, ATP-dependent translocase ABCB1 (Homo sapiens, UniProt P08183); test: Reversal of human MDR1-mediated rhodamine 123 uptake in mouse L5178Y cells assessed as fluorescence activity ratio at 10 mM by flow cytometry relative to non p-gp expressing parental cell line; assay type: cell-based; details: in the assay text read “10 µM” for “10 mM”
How it was run: (§1)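 Mouse T-lymphoma L5178Y parental and retrovirally transfected P-gp-expressing L5178Y mdr cells were grown in McCoy's 5A with 10% heat-inactivated horse serum and 2 mM L-glutamine; the mdr line was precultured with 60 ng/mL colchicine. Cells (2 × 10^6/mL, serum-free) were preincubated with inhibitor 10 min at rt, then given rhodamine 123 for 20 min at 37 °C. They were washed twice and resuspended in PBS. Uptake was read by flow cytometry (1 × 10^4 cells). FAR is the mdr/parental quotient, each corrected by inhibitor-free controls.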

[2] = biological target: T1, ATP-dependent translocase ABCB1; test: Reversal of human MDR1-mediated rhodamine 123 uptake in mouse L5178Y cells assessed as fluorescence activity ratio at 1 µM by flow cytometry relative to non p-gp expressing parental cell line
[3] = biological target: T1, ATP-dependent translocase ABCB1; test: Reversal of human MDR1-mediated rhodamine 123 uptake in mouse L5178Y cells assessed as fluorescence activity ratio at 20 umol by flow cytometry relative to non p-gp expressing parental cell line; assay type: cell-based; how it was run: as §1
[4] = tested on: L5178Y; test: Cytotoxicity against mouse L5178Y cells at 20 umol by flow cytometric analysis; assay type: cell-based

T1 sequence (P08183 whole entry): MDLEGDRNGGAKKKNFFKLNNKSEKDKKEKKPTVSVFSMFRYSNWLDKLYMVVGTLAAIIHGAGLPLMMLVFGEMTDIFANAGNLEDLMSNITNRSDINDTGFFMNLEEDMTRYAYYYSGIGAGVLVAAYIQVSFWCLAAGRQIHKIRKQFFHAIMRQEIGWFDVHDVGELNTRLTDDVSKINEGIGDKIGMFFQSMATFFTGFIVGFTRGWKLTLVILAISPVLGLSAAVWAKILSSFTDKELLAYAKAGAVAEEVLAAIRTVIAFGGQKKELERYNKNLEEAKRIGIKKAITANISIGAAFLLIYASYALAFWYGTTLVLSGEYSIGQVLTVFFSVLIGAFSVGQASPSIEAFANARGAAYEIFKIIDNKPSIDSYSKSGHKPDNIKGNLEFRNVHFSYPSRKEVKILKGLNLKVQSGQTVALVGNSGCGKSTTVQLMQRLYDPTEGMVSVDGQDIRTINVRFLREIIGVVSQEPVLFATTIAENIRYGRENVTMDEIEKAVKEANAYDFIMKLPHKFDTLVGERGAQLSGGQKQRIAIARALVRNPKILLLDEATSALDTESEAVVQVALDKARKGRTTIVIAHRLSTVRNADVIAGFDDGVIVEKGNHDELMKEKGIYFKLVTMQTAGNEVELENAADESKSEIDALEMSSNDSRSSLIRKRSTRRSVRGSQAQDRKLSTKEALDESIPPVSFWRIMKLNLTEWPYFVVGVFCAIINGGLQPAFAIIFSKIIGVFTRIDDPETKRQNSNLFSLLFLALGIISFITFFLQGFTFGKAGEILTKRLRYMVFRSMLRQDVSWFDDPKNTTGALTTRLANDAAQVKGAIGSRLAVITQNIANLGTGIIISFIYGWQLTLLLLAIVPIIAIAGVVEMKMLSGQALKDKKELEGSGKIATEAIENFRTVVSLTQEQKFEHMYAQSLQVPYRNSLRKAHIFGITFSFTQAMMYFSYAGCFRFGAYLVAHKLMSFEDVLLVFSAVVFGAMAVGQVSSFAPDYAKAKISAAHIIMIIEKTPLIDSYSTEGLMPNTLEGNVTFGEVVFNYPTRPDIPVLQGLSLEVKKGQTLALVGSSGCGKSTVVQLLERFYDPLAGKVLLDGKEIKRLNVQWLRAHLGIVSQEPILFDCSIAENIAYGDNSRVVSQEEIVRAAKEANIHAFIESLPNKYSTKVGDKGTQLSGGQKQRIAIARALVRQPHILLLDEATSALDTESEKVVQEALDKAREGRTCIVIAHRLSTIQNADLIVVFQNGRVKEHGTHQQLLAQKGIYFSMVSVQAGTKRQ

Row | Ratio [1] | Ratio [2] | Ratio [3] | SMILES | Activity [4]
1 | 1.71 | 0.99 | – | N#Cc1c(-c2ccccc2)ccn(Cc2ccccc2)c1=O | –
2 | 1.83 | 1.05 | – | Cc1ccccc1-c1ccn(Cc2ccccc2)c(=O)c1C#N | –
3 | 1.56 | 0.98 | – | Cc1ccc(-c2ccn(Cc3ccccc3)c(=O)c2C#N)cc1 | –
4 | 1.35 | 1.05 | – | COc1ccc(-c2ccn(Cc3ccccc3)c(=O)c2C#N)cc1 | Non-toxic

More lines, now with the values behind:

Row | SMILES | Ratio [1] | Ratio [2] | Ratio [3] | Activity [4]
5 | COC(=O)c1c(-c2ccccc2)ccn(Cc2ccccc2)c1=O | 1.74 | 1.06 | – | –
6 | COC(=O)c1c(Cc2ccccc2)ccn(Cc2ccccc2)c1=O | 1.68 | 1.09 | – | –
7 | COC(=O)c1c(-c2ccccc2C)ccn(Cc2ccccc2)c1=O | 1.51 | 1.1 | – | –
8 | COC(=O)c1c(-c2ccc(C)cc2)ccn(Cc2ccccc2)c1=O | 1.75 | 0.94 | – | –
9 | COC(=O)c1c(-c2ccc(OC)cc2)ccn(Cc2ccccc2)c1=O | 1.91 | 0.94 | – | –
10 | N#Cc1c(Cc2ccccc2)ccn(Cc2ccccc2)c1=O | 1.63 | 1.06 | – | –
11 | COc1ccccc1-c1ccn(Cc2ccccc2)c(=O)c1C#N | 2.16 | 1.29 | 3.3 | Non-toxic
12 | O=C(OCc1ccccc1)c1c(-c2ccccc2)ccn(Cc2ccccc2)c1=O | 2.59 | 1.22 | – | –
13 | COc1ccc(CCN(C)CCCC(C#N)(c2ccc(OC)c(OC)c2)C(C)C)cc1OC (centres undefined) [VERAPAMIL] | 2.94 | 0.89 | – | –
